Format in all cases: functional
The test system of test [1] is Clostridioides difficile. Kind of test: Antimicrobial activity against Clostridium difficile isolate 46 by agar dilution method. In outline: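 CLSI reference agar dilution method for anaerobes, with endpoints read per guideline M11-A7. Rifaximin was dissolved in methanol, diluted in 0.1 M phosphate buffer (pH 7.4) with 0.45% SDS, and tested at 0.0009–256 μg/ml. Rifampin was dissolved in methanol, diluted in water, and tested at 0.00001–256 μg/ml. C. difficile ATCC […] served as control. Isolates were typed by HindIII REA.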
For orientation: In agar dilution the substance is mixed into plates at graded concentrations.

Test [2] relates to Clostridioides difficile. Kind of test: Antimicrobial activity against rifaximin-resistant Clostridium difficile isolate 50 expressing RpoB R505K mutant by agar dilution method. In outline: (§1)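 MICs were found by the CLSI reference agar dilution method for anaerobes, with endpoints read per M11-A7 and C. difficile […] as control. Rifaximin was dissolved in methanol, diluted in 0.1 M phosphate buffer pH 7.4 with 0.45% SDS, and tested at 0.0009–256 μg/ml. Rifampin was dissolved in methanol, diluted in water, and tested at 0.00001–256 μg/ml.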

The test system of test [3] is Clostridioides difficile. Kind of test: Antimicrobial activity against Clostridium difficile isolate 43 by Etest. In outline: (§2)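 Rifampin Etest strips were run on brucella blood agar following the manufacturer's instructions to give an MIC. Clinical isolates were typed by HindIII REA.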
The subject of test [4] is Clostridioides difficile. Kind of test: Antimicrobial activity against Clostridium difficile isolate 48 by Etest. In outline:
as §2

Test [5] deals with Clostridioides difficile. The experiment in a line: Antimicrobial activity against Clostridium difficile isolate 62 by Etest. The method, boiled down: as §2
Test [6] deals with Clostridioides difficile. Kind of test: Antimicrobial activity against rifaximin-resistant Clostridium difficile isolate 4 expressing RpoB S488T and R505K mutants by agar dilution method. In outline: as §1
Test [7] concerns Clostridioides difficile. Kind of test: Antimicrobial activity against Clostridium difficile isolate 11 by agar dilution method. The method, boiled down:
(§3)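 MIC by CLSI reference agar dilution for anaerobes, with endpoints read per M11-A7 and C. difficile […] as control. Rifaximin was dissolved in methanol, diluted in 0.1 M phosphate buffer pH 7.4 plus 0.45% SDS, and tested at 0.0009–256 μg/ml. Rifampin was dissolved in methanol, diluted in water, and tested at 0.00001–256 μg/ml.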

Test [8] relates to Clostridioides difficile. Kind of test: Antimicrobial activity against Clostridium difficile isolate 23 by agar dilution method. In outline: as §3
Test [9] concerns Clostridioides difficile. The experiment in a line: Antimicrobial activity against Clostridium difficile isolate 25 by agar dilution method. In outline:
as §3

We go through one compound from ChEMBL document CHEMBL1275484, “Rifampin and rifaximin resistance in clinical isolates of Clostridium difficile” (Antimicrob Agents Chemother, 2008).

Values after ≈ are worked out from the molar mass of the structure shown.

What is called MIC is the lowest concentration that inhibits growth of the organism. High values mean weaker potency, low ones greater potency. For `CO[C@H]1/C=C/O[C@@]2(C)Oc3c(C)c(O)c4c(O)c(c(/C=N/N5CCN(C)CC5)c(O)c4c3C2=O)NC(=O)/C(C)=C\C=C\[C@H](C)[C@H](O)[C@@H](C)[C@@H](O)[C@@H](C)[C@H](OC(C)=O)[C@@H]1C` [RIFAMPIN], the MIC in test [1] is 0.9 ng/mL (≈ 1.09 nM); in [2], 128000 ng/mL (≈ 156000 nM); in test [3] it was less than 2 ng/mL; in test [4], less than 2 ng/mL; in test [5] it was less than 2 ng/mL; in [6], more than 256000 ng/mL. For the same compound, the MIC in [7] was found to be 0.06 ng/mL (≈ 0.0729 nM); in test [8], 0.9 ng/mL (≈ 1.09 nM); in [9], 0.9 ng/mL (≈ 1.09 nM).
